This is an account of results in PMC6828556 (Biochemical pharmacology, 2017).

Series [1] addresses T1, 11β-HSD2 (Homo sapiens, UniProt P80365).
T1 sequence (P80365 1-405): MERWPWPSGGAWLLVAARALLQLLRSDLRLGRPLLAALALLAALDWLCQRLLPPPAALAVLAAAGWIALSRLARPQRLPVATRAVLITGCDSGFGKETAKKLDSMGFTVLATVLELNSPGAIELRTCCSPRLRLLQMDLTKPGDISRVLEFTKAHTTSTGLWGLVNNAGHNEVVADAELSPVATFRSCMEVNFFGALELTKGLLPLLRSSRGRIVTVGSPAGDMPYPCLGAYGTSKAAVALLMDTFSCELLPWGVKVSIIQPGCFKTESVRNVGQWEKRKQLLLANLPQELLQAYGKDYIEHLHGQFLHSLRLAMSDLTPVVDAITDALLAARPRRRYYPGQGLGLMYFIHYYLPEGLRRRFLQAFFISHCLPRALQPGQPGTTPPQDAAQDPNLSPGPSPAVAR
The class given is biochemical. As to conditions: preincubation 0, 5, 20 min at 4°C or 10 min followed by dilution. In a few lines: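 Lysates of HEK-293 cells expressing human 11β-HSD2 were preincubated with test compound for 0, 5 or 20 min at 4°C before activity measurement. Alternatively, lysates were preincubated 10 min with compound, then diluted 1:2 or 1:4 before measuring 11β-HSD2 activity (radiolabeled cortisol, NAD+, TLC/scintillation). Data were normalized to DMSO control; mean ± SD, ≥3 independent experiments.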

Series [2] has as its target T1, 11β-HSD2. The experiment in a line: 11β-HSD2 activity in intact SW-620 cells. The class given is cell-based. In outline:
(§1)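 Cells were grown in DMEM with 10% FBS (SW-620 passages 11–15, MCF-7 passages 19–27) and seeded at 100 000 (SW-620) or 50 000 (MCF-7) per well. After 24 h, medium was replaced by steroid- and serum-free DMEM with vehicle or inhibitor plus radiolabeled cortisol (10 nCi; 50 nM final). Incubation was at 37°C for 4 h (SW-620) or 5 h (MCF-7). Conversion was read by TLC and scintillation counting.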

For series [3] the following is noted: predominately to albumin; cited from earlier work.
In series [4] the target is T1, 11β-HSD2. The experiment in a line: 11β-HSD2 activity in lysates of HEK-293 cells stably expressing human 11β-HSD2. The class given is biochemical. As to conditions: for inhibition at 20 µM: read-out: inhibition of 11β-HSD2 enzyme activity; for residual 11β-HSD2 activity: 20 μM test substance. In outline:
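Reactions were stopped with excess unlabeled cortisone/cortisol, giving about 20–25% conversion. Products were separated by TLC (chloroform:methanol 9:1) and counted by scintillation. Activity was normalized to vehicle; mean ± SD, ≥3 independent experiments.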

Another series deals with T2, human 17β-HSD2 (Homo sapiens, UniProt P37059).
T2 sequence (P37059 1-387): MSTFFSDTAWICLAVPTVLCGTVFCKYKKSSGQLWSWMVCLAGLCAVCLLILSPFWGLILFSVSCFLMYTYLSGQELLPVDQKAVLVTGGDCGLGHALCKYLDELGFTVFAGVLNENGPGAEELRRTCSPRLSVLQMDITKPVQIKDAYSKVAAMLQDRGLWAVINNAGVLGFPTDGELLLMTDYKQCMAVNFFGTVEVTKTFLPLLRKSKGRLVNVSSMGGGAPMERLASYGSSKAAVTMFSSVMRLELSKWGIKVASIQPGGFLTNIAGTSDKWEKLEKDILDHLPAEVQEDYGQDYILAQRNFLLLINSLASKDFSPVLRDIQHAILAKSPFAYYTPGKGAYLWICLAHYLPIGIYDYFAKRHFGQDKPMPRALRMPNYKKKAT
The experiment in a line: 17β-HSD2 activity in lysates of transiently transfected HEK-293 cells. To be noted: HEK-293 lysates, 200 nM estradiol; data not shown. In kind it is biochemical. In outline:
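Lysates of HEK-293 cells transiently expressing human 17β-HSD2 were incubated for 10 min at 37°C with 200 nM estradiol (containing 50 nCi [2,4,6,7-3H]-estradiol), 500 μM NAD+ and test compound or DMSO vehicle. Steroids were separated by TLC, with conversion quantified by scintillation counting. Results were normalized to the vehicle control. Data are mean ± SD from at least three independent experiments.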

The next series concerns the target T3, human 17β-HSD1 (Homo sapiens, UniProt P14061).
T3 sequence (P14061 1-328): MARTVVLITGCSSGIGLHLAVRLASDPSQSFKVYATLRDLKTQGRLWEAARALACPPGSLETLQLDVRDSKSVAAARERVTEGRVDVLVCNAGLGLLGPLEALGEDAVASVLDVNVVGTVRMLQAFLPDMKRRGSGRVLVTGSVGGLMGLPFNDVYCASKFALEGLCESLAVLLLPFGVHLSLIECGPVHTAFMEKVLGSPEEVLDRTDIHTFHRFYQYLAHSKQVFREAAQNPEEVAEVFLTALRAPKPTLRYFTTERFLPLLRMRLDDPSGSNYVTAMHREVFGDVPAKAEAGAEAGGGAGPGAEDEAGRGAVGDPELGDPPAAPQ
The experiment in a line: 17β-HSD1 activity in lysates of transiently transfected HEK-293 cells. In kind it is biochemical. To be noted: HEK-293 lysates, 200 nM estrone; data not shown. In outline:
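Lysates of HEK-293 cells transiently expressing human 17β-HSD1 were incubated for 10 min at 37°C with 200 nM estrone (containing 50 nCi [2,4,6,7-3H]-estrone), 500 μM NADPH and test compound or DMSO vehicle. Steroids were separated by TLC, and substrate conversion was measured by scintillation counting. Activity was normalized to the vehicle control. Data are mean ± SD from at least three independent experiments.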

Series [5] has as its target T1, 11β-HSD2. Put plainly: 11β-HSD2 activity in intact MCF-7 cells. The class given is cell-based. In outline:
as §1

The next series concerns the target human 11β-HSD1 (Homo sapiens, UniProt P28845). The class given is biochemical. As to conditions: for activity against 11β-HSD1 (in words): HEK-293 lysates, recombinant human enzyme; for inhibition at 20 µM: read-out: inhibition of 11β-HSD1 enzyme activity. In outline:
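Lysates of HEK-293 cells stably co-expressing human 11β-HSD1 and H6PDH (HHH7 clone) were incubated 10 min at 37°C with 200 nM radiolabeled cortisone, 500 μM NADPH and test compound or DMSO vehicle (max 0.1%). Reactions were stopped with excess unlabeled cortisone/cortisol, giving about 20–25% conversion. Steroids were separated by TLC (chloroform:methanol 9:1) and counted by scintillation. Activity was normalized to vehicle; mean ± SD, ≥3 independent experiments. IC50 was skipped when residual activity at 20 μM exceeded 40%.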

Another series deals with 11β-HSD1. As to conditions: cited from earlier work.
Series [6] relates to 11β-HSD2. As to conditions: cited from earlier work.
The conditions of series [7]: pulmonary alveolar cells; cited from earlier work.

human 11β-HSD1, sequence (P28845 whole entry): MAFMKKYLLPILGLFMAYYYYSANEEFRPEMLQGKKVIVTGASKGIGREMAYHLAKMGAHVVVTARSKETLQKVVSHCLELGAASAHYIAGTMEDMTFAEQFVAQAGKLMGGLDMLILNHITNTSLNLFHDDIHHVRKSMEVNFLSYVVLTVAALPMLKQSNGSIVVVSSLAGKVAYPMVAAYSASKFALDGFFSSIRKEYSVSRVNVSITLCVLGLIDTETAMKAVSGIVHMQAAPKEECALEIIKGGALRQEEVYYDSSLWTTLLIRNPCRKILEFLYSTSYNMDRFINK

Consider `CC(O)C(C)n1ncn(-c2ccc(N3CCN(c4ccc(OCC5COC(Cn6cncn6)(c6ccc(Cl)cc6Cl)O5)cc4)CC3)cc2)c1=O` (centres unmarked) [OHI, hydroxyitraconazole], for which, on 11β-HSD2 [1], the “irreversible 11β-HSD2 inhibition” value is “excluded”. Moreover, the IC50 at 11β-HSD2 [2] is 820 ± 180 nM; at 11β-HSD2 [4], 223 ± 31 nM; on 11β-HSD2 [5], 680 ± 200 nM. For the same compound, the plasma protein binding in [3] was 99.6%. In addition, the “inhibition of human 11β-HSD2 (in words)” value against 11β-HSD2 [4] (5 μM, HEK-293 lysates, 200 nM cortisol) was “complete inhibition”. Further, the “inhibition of 17β-HSD2 activity” value against human 17β-HSD2 is reported as “None of the compounds inhibited 17β-HSD1 or 17β-HSD2 activity”. In addition, the “inhibition of 17β-HSD1 activity” value at human 17β-HSD1 is “None of the compounds inhibited 17β-HSD1 or 17β-HSD2 activity”.

On to `CCCSc1ccc2nc(NC(=O)OC)[nH]c2c1` [Albendazole], for which the “activity against 11β-HSD2 (in words)” value at 11β-HSD2 [4] (HEK-293 lysates, recombinant human enzyme) is “inactive”. The “activity against 11β-HSD1 (in words)” value on human 11β-HSD1 is “inactive”.

In the case of `CCCN(CCC)S(=O)(=O)c1ccc(C(=O)O)cc1` [probenecid], the inhibition at 20 µM on 11β-HSD2 [4] and at human 11β-HSD1 was below 40% throughout.

Take `Clc1ccc(CCC(Cn2ccnc2)Sc2c(Cl)cccc2Cl)cc1` (centres unmarked) [butoconazole]: on 11β-HSD2 [4] (HEK-293 lysates), the “residual 11β-HSD2 activity” value is listed as 44%. For the same compound, on human 11β-HSD1, the inhibition at 20 µM is at least 50%.

Consider `CCC[C@@H]1C[C@@H](C(=O)N[C@@H]([C@H]2O[C@H](SC)[C@H](O)[C@@H](O)[C@H]2O)[C@H](C)Cl)N(C)C1` [clindamycin], for which the inhibition at 20 µM on 11β-HSD2 [4] and on human 11β-HSD1 was below 40% each time.

With `CCN(CC)CCCC(C)Nc1ccnc2cc(Cl)ccc12` (centres unmarked) [chloroquine], the inhibition at 20 µM on 11β-HSD2 [4] and on human 11β-HSD1 was below 40% in each case.

For `Cc1onc(-c2ccccc2Cl)c1C(=O)N[C@@H]1C(=O)N2[C@@H]1SC(C)(C)[C@@H]2C(=O)O` [cloxacillin], the inhibition at 20 µM on 11β-HSD2 [4] and at human 11β-HSD1 was below 40% in each case.

Consider `CCC[C@@H]1C[C@@H](C(=O)N[C@@H]([C@H]2O[C@H](SC)[C@H](O)[C@@H](O)[C@H]2O)[C@@H](C)O)N(C)C1` [lincomycin], for which the inhibition at 20 µM on 11β-HSD2 [4] and at human 11β-HSD1 was below 40% throughout.

Consider `Cc1onc(-c2c(F)cccc2Cl)c1C(=O)N[C@@H]1C(=O)N2[C@@H]1SC(C)(C)[C@@H]2C(=O)O` [flucloxacillin], for which the inhibition at 20 µM at 11β-HSD2 [4] and at human 11β-HSD1 was below 40% throughout.

On to `Clc1ccc(C(Cn2ccnc2)OCc2ccsc2Cl)c(Cl)c1` (centres unmarked) [tioconazole], for which the “residual 11β-HSD2 activity” value at 11β-HSD2 [4] (HEK-293 lysates) turned out to be 50%. Further, the inhibition at 20 µM on human 11β-HSD1 is at least 50%.

Regarding `CC(=O)N1CCN(c2ccc(OCC3COC(Cn4ccnc4)(c4ccc(Cl)cc4Cl)O3)cc2)CC1` (centres unmarked) [Ketoconazole], in the series on 11β-HSD1, the “inhibitory effect toward 11β-HSD1 (in words)” value is listed as “weak inhibitory effects”. The “inhibitory effect toward 11β-HSD2 (in words)” value with 11β-HSD2 [6] is recorded as “weak inhibitory effects”.

Turning to `N=C(N)c1ccc(OCCCCCOc2ccc(C(=N)N)cc2)cc1` [pentamidine], the inhibition at 20 µM at 11β-HSD2 [4] and on human 11β-HSD1 was below 40% throughout.

Regarding `CC(=O)O[C@H]1C[C@@]2(C)[C@@H](C[C@@H](O)[C@H]3[C@@]4(C)CC[C@@H](O)[C@@H](C)[C@@H]4CC[C@@]32C)/C1=C(\CCC=C(C)C)C(=O)O` [fusidic acid], the inhibition at 20 µM on 11β-HSD2 [4] and on human 11β-HSD1 was below 40% each time.

Regarding `CC[C@@H]([C@H](C)O)n1ncn(-c2ccc(N3CCN(c4ccc(OC[C@@H]5CO[C@@](Cn6cncn6)(c6ccc(F)cc6F)C5)cc4)CC3)cc2)c1=O` [posaconazole], the “concentration in pulmonary alveolar cells compared with plasma” value in [7] is recorded as 31-42 fold. Moreover, the “irreversible 11β-HSD2 inhibition” value at 11β-HSD2 [1] was “excluded”. Further, the “residual 11β-HSD2 activity” value on 11β-HSD2 [2] (SW-620 cells, 5 μM) is reported as “approximately 60%”; on 11β-HSD2 [5] (MCF-7 cells, 5 μM), around 40%. In addition, the plasma protein binding in [3] was at least 98%. Also, the IC50 against 11β-HSD2 [4] was 460 ± 98 nM. Besides, the “IC25 for 11β-HSD2” value at 11β-HSD2 [4] (as determined in HEK-293 cell lysates) is given as 237 nM. Besides, the “inhibition of 17β-HSD2 activity” value against human 17β-HSD2 is listed as “None of the compounds inhibited 17β-HSD1 or 17β-HSD2 activity”. For the same compound, the “inhibition of 17β-HSD1 activity” value against human 17β-HSD1 was “None of the compounds inhibited 17β-HSD1 or 17β-HSD2 activity”. Also, the “activity against 11β-HSD1 (in words)” value on human 11β-HSD1 is “inactivity towards 11β-HSD1”.

For `CCOc1ccc2ccccc2c1C(=O)N[C@@H]1C(=O)N2[C@@H]1SC(C)(C)[C@@H]2C(=O)O` [nafcillin], the inhibition at 20 µM at 11β-HSD2 [4] and on human 11β-HSD1 was below 40% throughout.

`Clc1ccc(C(Cn2ccnc2)OCc2csc3c(Cl)cccc23)c(Cl)c1` (centres unmarked) [sertaconazole]: the “residual 11β-HSD2 activity” value at 11β-HSD2 [4] (HEK-293 lysates) came out at 61%. On human 11β-HSD1, the inhibition at 20 µM was at least 50%.

For `CC(C)(C)C(=O)C(Oc1ccc(Cl)cc1)n1cncn1` (centres unmarked) [triadimefon], the IC50 with 11β-HSD1 (read-out: IC50 as competitive inhibitor of 11β-HSD1) was 15000 nM. In the series with 11β-HSD1 (read-out: Km as substrate of 11β-HSD1), the Km was 3.5 µM.

`CCN(CC)Cc1cc(Nc2ccnc3cc(Cl)ccc23)ccc1O` [amodiaquine]: the inhibition at 20 µM at 11β-HSD2 [4] and at human 11β-HSD1 was below 40% throughout.

One may read the IC50 as the midpoint of a concentration-inhibition curve. Broadly, the inhibition is the drop in the measured response relative to a control, in per cent. The term Km denotes the substrate concentration at which the rate is half of its maximum.
